{
  "source": "ChEMBL document CHEMBL5678801",
  "about": "“A benzothiophene inhibitor of mitogen-activated protein kinase-activated protein kinase 2 inhibits tumor necrosis factor alpha production and has oral anti-inflammatory efficacy in acute and chronic models of inflammation” (J Pharmacol Exp Ther, 2010)",
  "key": {"[1]": {"test": "AUC in chronic SCW-induced arthritis Lewis rat model plasma at ED80 concentration", "type": "ADME, cell-free", "procedure,_shortened": "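Female Lewis rats (125-140 g) received a single i.p. streptococcal cell wall injection. Animals showing the acute phase were pooled, 4-8 per group over three experiments. Dosing was oral gavage b.i.d., days 10-21, in methylcellulose-Tween-20 vehicle. Hind paw volume was read by displacement plethysmometer on day 21, as % inhibition of swelling. Plasma was sampled up to 11 h after the last dose, 3 rats per dose. ED values came from fitted curves.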"}, "[2]": {"biological_target": "MAP kinase-interacting serine/threonine-protein kinase 1 (Homo sapiens, UniProt Q9BUB5)", "sequence (Q9BUB5 whole entry)": "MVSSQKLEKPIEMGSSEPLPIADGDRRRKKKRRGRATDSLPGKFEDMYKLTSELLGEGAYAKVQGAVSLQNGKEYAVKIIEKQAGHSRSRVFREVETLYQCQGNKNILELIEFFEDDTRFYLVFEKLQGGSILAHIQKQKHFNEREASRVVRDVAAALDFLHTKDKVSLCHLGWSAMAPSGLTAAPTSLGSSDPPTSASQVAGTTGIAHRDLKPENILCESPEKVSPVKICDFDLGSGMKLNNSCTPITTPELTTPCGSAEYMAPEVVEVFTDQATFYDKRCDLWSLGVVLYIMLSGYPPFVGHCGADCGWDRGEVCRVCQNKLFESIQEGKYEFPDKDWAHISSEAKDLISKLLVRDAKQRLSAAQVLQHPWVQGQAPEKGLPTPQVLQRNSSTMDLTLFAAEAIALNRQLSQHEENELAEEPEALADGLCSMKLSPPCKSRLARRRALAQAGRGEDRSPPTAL", "test": "Inhibition of recombinant MNK1 (unknown origin) expressed in Escherichia coli using KKKALSRQLSVAA as substrate incubated for 1 hr followed by substrate addition in presence of ATP", "procedure,_shortened": "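Recombinant MAPKAP kinase was first activated with activated p38α (1:50 molar ratio) and 250 μM ATP for 1 hr at 30°C. Activity was then assayed at Km(app) MgATP by ion-exchange separation of 33P-labeled product peptide. IC50 was taken from duplicate experiments.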"}, "Rattus norvegicus": {"test_system": "Rattus norvegicus", "test": "Antiinflammatory activity in acute LPS induced TNF-alpha production in Lewis rat model administered via oral dose pretreated for 4 hrs followed by LPS stimulation and measured after 90 mins […]", "type": "functional", "conditions": "5.5 h, time 330 min", "procedure,_shortened": "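Male Lewis rats (225-250 g, 5 per group) were fasted 18 h, then dosed orally at 0.2-60 mg/kg as a suspension in 0.5% methylcellulose/0.025% Tween 20. LPS 1 mg/kg was given i.v. 4 h later. Blood was taken by cardiac puncture 90 min after LPS. Serum TNFα was read by ELISA and drug by LC-MS/MS, three independent experiments. 4-parameter fit. Unbound values were corrected with measured rat plasma protein binding.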"}, "[3]": {"biological_target": "T1, Serine/threonine-protein kinase BRSK1 (Homo sapiens, UniProt Q8TDC3)", "T1 sequence (Q8TDC3 whole entry)": "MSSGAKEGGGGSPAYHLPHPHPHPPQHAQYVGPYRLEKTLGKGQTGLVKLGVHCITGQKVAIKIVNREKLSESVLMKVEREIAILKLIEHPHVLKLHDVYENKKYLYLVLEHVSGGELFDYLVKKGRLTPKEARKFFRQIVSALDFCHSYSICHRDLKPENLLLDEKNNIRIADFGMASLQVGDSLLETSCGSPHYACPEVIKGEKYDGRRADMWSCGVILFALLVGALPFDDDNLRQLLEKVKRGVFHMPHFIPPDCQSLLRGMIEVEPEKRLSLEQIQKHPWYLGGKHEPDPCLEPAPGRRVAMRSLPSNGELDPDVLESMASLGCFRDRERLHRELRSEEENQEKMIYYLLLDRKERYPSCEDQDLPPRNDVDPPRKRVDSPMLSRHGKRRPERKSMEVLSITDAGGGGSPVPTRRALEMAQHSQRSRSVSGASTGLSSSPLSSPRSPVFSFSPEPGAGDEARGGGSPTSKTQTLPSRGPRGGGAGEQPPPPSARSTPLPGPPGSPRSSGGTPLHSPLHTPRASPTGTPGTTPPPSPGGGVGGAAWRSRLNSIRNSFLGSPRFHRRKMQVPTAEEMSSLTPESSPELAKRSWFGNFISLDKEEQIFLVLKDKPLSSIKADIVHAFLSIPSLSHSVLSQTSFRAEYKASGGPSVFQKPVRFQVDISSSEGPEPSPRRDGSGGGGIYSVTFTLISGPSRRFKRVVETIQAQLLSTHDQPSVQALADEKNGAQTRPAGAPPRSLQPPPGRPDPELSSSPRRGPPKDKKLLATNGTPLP", "test": "Inhibition of BrSK1 (unknown origin)", "procedure,_shortened": "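Selectivity profiling began with a 200-kinase screen at 1 μM compound; kinases above 50% inhibition were then titrated for IC50. MgATP was fixed at each enzyme's Km(app). Buffer was 20 mM HEPES pH 7.5 with 10 mM MgCl2, 1 mM DTT, 0.01% BSA and 0.0005% Tween-20. Endpoint reactions were stopped in the linear phase with 30 mM EDTA.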"}, "[4]": {"test": "Antiinflammatory activity in human Whole blood cell assessed as inhibition of LPS induced IL-8 production preincubated for 1 hr followed by LPS stimulation and measured after 16 hrs by MSD analysis", "type": "functional, cell-based", "procedure,_shortened": "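Human whole blood was stimulated ex vivo with LPS 100 ng/ml. Plasma cytokines were read by MSD 4-plex: TNFα at 4 h; IL-1β, IL-6 and IL-8 at 16 h. Data are means ±S.E.M. of two independent experiments in duplicate, three donors. IC50 by 4-parameter nonlinear regression.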"}, "[5]": {"test": "Inhibition of TNF alpha production in LPS induced human PBMC cells preincubated with compound for 1 hr followed by LPS induction and measured after 16 hrs by MSD analysis", "type": "functional, cell-based"}, "[6]": {"test": "Inhibition of AMPK (unknown origin)", "set-up": "species or system Homo sapiens"}},
  "note": "pIC50: −log10 of the molar value.",
  "data": [
    {"molecule": "Cc1ccc(-c2ccc3c(ccc4sc5c(c43)NC[C@@H](C)NC5=O)n2)cn1", "values": [
      {"measurement": "AUC", "setting": "[1]", "result": 117, "unit": "µM·h"},
      {"measurement": "pIC50", "setting": "[2]", "result": 5.52},
      {"measurement": "ED50", "setting": "Rattus norvegicus", "result": 6.9, "unit": "mg/kg"},
      {"measurement": "ED80", "setting": "Rattus norvegicus", "result": 19, "unit": "mg/kg"},
      {"measurement": "pIC50", "setting": "[3]", "result": 6.73},
      {"measurement": "pIC50", "setting": "[4]", "result": "< 4.70"},
      {"measurement": "pIC50", "setting": "[5]", "result": 6.80},
      {"measurement": "pIC50", "setting": "[6]", "result": 6.93}
    ]}
  ]
}
